Diaphorase act: activates diaphorase or chemically reduces, flagging diaphorase assay artifacts. Diaphorase/resazurin coupled assay, resorufin fluorescence, 16 min; active compounds read high; 1 = vehicle wells, 0 = NADH-free wells. activation factor at 20 µM. actives 0.005% (n = 190,000). AID 1229;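 active = diaphorase activity raised at least twofold by the compound at 20 µM; inactive = activation factor below 2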
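Measured by – red resorufin fluorescence at 544/590 nm excitation/emission · Test system – Clostridium kluyveri diaphorase, purified enzyme · Incubation – reaction time 16 min, room temperature · Buffer or medium – 50 mM HEPES pH 7.4 with 4.542 mM MgCl2, 0.005% Tween 20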
L major viab: Leishmania major promastigote growth inhibition. Leishmania major promastigotes, resazurin fluorescence viability. AID 1063. actives 9% (n = 200,000). inhibition, % at 10 µM;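 also: promastigotes grown with compound for 44 hours at 28 °C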
Redox H2O2 prof: compounds producing H2O2 with reducing agent – biochemical, NIH compound library profiling, artefact control for MLSCN library redox annotation, primary screen; DTT-dependent redox cycling H2O2, phenol red/HRP absorbance; 100% = 100 µM peroxide control, 0% = buffer; activation, % at 10 µM; actives 0.03% (n = 200,000);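 active = activation of at least 50% relative to the plate's high and low controls in the primary single-dose screen; inactive = activation below 50%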;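 also: compound incubated with DTT at 0.8 mM final as the reducing agent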
PfGluPho inh: PfG6PD (Plasmodium falciparum) enzyme inhibition | PfGluPho enzyme, NADPH resazurin-diaphorase fluorescence | inhibition, % at 20 µM | actives 0.78% (n = 350,000) | AID 504690;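 active = inhibition reaching at least a set limit at 20 µM in the primary screen, cut at about 59% in these data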;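 also: 0% = DMSO wells with substrate and 100% = DMSO wells lacking glucose-6-phosphate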
Diaphorase inh: inhibits diaphorase or chemically oxidizes, flagging diaphorase assay artifacts. inhibition, % at 20 µM. actives 0.69% (n = 190,000). AID 1217. diaphorase resazurin-to-resorufin fluorescence, NADH, 16 min; bacterial (C. kluyveri) enzyme, not human;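 active = primary screen inhibition at 20 µM above a set limit, cut at about 50% in these data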;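 also: plate controls were DMSO with full reaction for no effect and wells lacking NADH for full effect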
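Test system: bacterial diaphorase enzyme (C. kluyveri); Quantity: 0.14 U/mL diaphorase, enzyme working solution; Times: reaction incubation of 16 min at room temperature; Measured by: fluorescence of resorufin formed from resazurin, Ex 544/Em 590 nm; Benchmarks: positive control minus NADH, DMSO neutral control.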
G6PDH CS: counter-screen for G6PDH assay hits: L. mesenteroides G6PDH inhibition. actives 0.12% (n = 200,000). Purified L. mesenteroides G6PDH, diaphorase/resazurin coupled fluorescence, 45 min. inhibition, % at 5 µM
The depositor's hits bear a star; x = no result given. The full list was thinned out, with hits kept by preference. Rule as the data show it, unless noted: active = inhibition above about 50%; inactive = the rest.

SMILES	Diaphorase act	L major viab	Redox H2O2 prof	PfGluPho inh	Diaphorase inh	G6PDH CS
CCOC(=O)Cc1csc(NC(=S)NC(=O)c2ccc(Cl)cc2)n1	0.7	-9	-4	-29	34	4
O=C(NCc1ccccc1)C1(c2cccc(F)c2)CCCC1	0.9	21	0	-16	7	3
COc1ccc(C(c2nnnn2Cc2ccc(F)cc2)N2CCN(c3ccc(OC)cc3)CC2)cc1 (stereo not drawn)	0.7	94*	1	19	33	8
COc1ccc(NC(=O)CCN2CCN(S(=O)(=O)c3ccc(Cl)cc3)CC2)cc1	0.9	93*	0	5	7	-5
OCCCNc1cc(-c2ccccc2)nc2cc(-c3ccc(F)cc3)nn12	x	x	x	-1	x	x
Cc1ccc(-c2c[n+](Cc3cccc(Cl)c3)c3n2CCC3)cc1	x	x	x	1	x	x
Cc1nc(-c2ccccc2)sc1C(=O)/C=C/c1ccc(Cl)cc1	1	63*	-12	4	3	1
O=C(NCc1nc(-c2ccc(C(F)(F)F)cc2)no1)Nc1ccc(OC(F)(F)F)cc1	x	x	x	21	x	x
Cc1c(NC(=O)CSc2nc(N)cc(N)n2)c(=O)n(-c2ccccc2)n1C	x	x	x	1	x	x
COc1ccc(-c2oc3ncn(CCN4CCOCC4)c(=N)c3c2-c2ccc(OC)cc2)cc1	0.9	55*	2	9	11	-51
COC1CCN(Cc2c(C(=O)N3CCN(C4CCCCC4)CC3)nc3ccccn23)CC1	x	x	x	-6	x	x
COc1ccc(CN2CCN(c3ccccc3OC)CC2)c(OC)c1	x	x	x	-8	x	x
O=C(CSc1ncc(-c2ccc(F)cc2)n1Cc1ccco1)Nc1ccc2c(c1)OCO2	0.8	60*	2	11	18	2
COc1cccc2[nH]c3c(N4CC(C)CC(C)C4)ncnc3c12 (stereo not drawn)	0.9	100*	1	x	15	-1
CCOC(=O)Cc1ccc(NCc2ccc(Cl)cc2)cc1	0.8	100*	0	-2	21	-7
Cc1cc(N2CCN(C(=O)c3ccco3)CC2)c2ccccc2n1	x	x	x	-4	x	x
COc1ccc(CCNC(=O)CNCC2CCCCC2)cc1OC	x	x	x	-1	x	x
O=C(OCc1csc(Nc2ccccc2)n1)c1ccc(Cl)cc1	0.7	-2	1	30	27	-45
N#C/C(=C/c1ccco1)c1nc2ccccc2s1	0.9	57*	0	11	13	9
O=C(Nc1ccc2c(c1)CCC2)c1cc(S(=O)(=O)Nc2ccc(F)cc2)c(Cl)cc1Cl	0.8	60*	0	-13	19	12
COc1ccccc1NC(=O)N(C)C[C@@H]1OCc2cnnn2CCCC(=O)N([C@@H](C)CO)C[C@@H]1C	x	x	x	3	x	x
COc1ccc(/C=C2\CCCc3c2nc2ccccc2c3C(=O)OCC(=O)c2c(N)n(C)c(=O)n(C)c2=O)cc1	0.7	26	0	x	34	-6
COc1ccc2nc(NC(=O)C(NS(=O)(=O)c3cccs3)C(C)C)sc2c1 (stereo not drawn)	0.9	89*	3	-2	8	10
CCOC(=O)c1cc(C(=O)OCC)cc(-n2c(C)cc(C(=O)CN3CCOCC3)c2C)c1	0.8	93*	4	0	19	10
CCN(c1ccccc1)S(=O)(=O)c1ccc(C(=O)Nc2nnc(C3CC3)o2)cc1	0.9	94*	-1	-32	13	9
N/C(Cc1cccc2ccccc12)=N\OC(=O)c1cccs1	0.9	58*	0	7	5	12
CC(C)(C)N1C(=O)c2ccc(C(=O)Nc3ccc(-c4nc5ccccc5[nH]4)cc3)cc2C1=O	1	-4	0	-16	4	-7
O=C(CC1SC(=Nc2ccc(OC(F)F)cc2)N(CCN2CCOCC2)C1=O)Nc1ccc(F)cc1F (stereo not drawn)	0.9	62*	-2	13	13	10
COc1ccc(NC(=O)c2cccc([N+](=O)[O-])c2)cc1	1	3	-2	12	2	-1
